For 28 compounds, IC50, Ratio IC50 and Activity results are on record in ChEMBL document CHEMBL1156564, “2-Phenoxy-indan-1-one derivatives as acetylcholinesterase inhibitors: a study on the importance of modifications at the side chain on the activity” (Bioorg Med Chem, 2008).

What is called IC50 is the concentration at which inhibition is half-maximal.

Structures are written as SMILES. Calls of active or inactive are those of the source. The calls are words filed in the database; no cut-off is given here.

One test deals with T1, Acetylcholinesterase (Rattus norvegicus, UniProt P37136).
T1 sequence (P37136 whole entry): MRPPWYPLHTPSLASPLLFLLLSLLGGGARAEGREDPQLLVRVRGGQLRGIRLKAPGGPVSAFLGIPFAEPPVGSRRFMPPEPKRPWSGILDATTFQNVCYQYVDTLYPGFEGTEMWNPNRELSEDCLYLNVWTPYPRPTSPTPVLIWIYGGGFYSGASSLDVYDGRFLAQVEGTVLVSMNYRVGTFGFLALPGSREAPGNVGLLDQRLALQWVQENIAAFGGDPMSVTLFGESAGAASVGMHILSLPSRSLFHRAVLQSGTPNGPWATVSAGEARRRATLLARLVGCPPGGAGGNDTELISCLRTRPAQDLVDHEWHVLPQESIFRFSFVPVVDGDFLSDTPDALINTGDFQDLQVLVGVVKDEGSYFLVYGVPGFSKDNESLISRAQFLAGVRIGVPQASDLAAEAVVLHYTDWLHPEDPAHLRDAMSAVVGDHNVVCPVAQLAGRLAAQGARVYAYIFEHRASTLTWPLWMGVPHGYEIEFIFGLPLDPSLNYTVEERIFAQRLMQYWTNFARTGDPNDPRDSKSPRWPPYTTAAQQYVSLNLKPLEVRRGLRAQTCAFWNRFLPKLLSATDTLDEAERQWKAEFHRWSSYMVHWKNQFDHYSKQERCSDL
The test can be described thus: Inhibition of AchE in rat cortex by Ellman's method.

The species named for the next test is Rattus norvegicus. Kind of test: Selectivity ratio of IC50 for BuchE in rat serum to IC50 for AchE in rat cortex. Type of test: cell-free. The gist of the method: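 IC50 ratio from modified Ellman assays. BuChE from rat serum with butyrylthiocholine iodide. AChE from rat cortex homogenate, preincubated with isoOMPA (0.04 mmol/L) to block BuChE, with acetylthiocholine iodide. Each mixture held enzyme source, sodium phosphate buffer pH 7.4 and compound at different concentrations, incubated 37 °C for 15 min.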

For another test, the target named is Butyrylcholinesterase (Rattus norvegicus, UniProt Q9JKC1). The test can be described thus: Inhibition of BuchE in rat serum by Ellman's method. Type of test: cell-free. The gist of the method:
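Modified Ellman assay with rat serum as BuChE source. Mixture of butyrylthiocholine iodide, sodium phosphate buffer pH 7.4, serum and tested compound at different concentrations, incubated 37 °C for 15 min.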
In general terms: Ellman's reagent forms a yellow product with free thiols.

In test [1] the test system is PC-12. The test can be described thus: Neuroprotective activity against rat PC12 cells assessed as inhibition of H2O2-induced neurotoxicity at 0.5 uM after 2 hrs by MTT assay. The test is classed as functional, cell-based. Put shortly: (§1)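 Undifferentiated PC12 cells were seeded at 5000 cells/well and cultured at 37 °C under 5% CO2. They were left to attach for 1 day before […] was added. 2 h later the cells were exposed to H2O2. Viability was read by MTT (0.25 mg/mL final, 4 h), with formazan dissolved in DMSO and OD read at 570 nm.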

Test [2] concerns PC-12. Kind of test: Neuroprotective activity in rat PC12 cells assessed as inhibition of H2O2-induced neurotoxicity at 0.1 uM after 2 hrs by MTT assay. The test is classed as functional, cell-based. The gist of the method: as §1
Background: Formazan colour is commonly taken as a measure of viable cells.

Butyrylcholinesterase, sequence (Q9JKC1 whole entry): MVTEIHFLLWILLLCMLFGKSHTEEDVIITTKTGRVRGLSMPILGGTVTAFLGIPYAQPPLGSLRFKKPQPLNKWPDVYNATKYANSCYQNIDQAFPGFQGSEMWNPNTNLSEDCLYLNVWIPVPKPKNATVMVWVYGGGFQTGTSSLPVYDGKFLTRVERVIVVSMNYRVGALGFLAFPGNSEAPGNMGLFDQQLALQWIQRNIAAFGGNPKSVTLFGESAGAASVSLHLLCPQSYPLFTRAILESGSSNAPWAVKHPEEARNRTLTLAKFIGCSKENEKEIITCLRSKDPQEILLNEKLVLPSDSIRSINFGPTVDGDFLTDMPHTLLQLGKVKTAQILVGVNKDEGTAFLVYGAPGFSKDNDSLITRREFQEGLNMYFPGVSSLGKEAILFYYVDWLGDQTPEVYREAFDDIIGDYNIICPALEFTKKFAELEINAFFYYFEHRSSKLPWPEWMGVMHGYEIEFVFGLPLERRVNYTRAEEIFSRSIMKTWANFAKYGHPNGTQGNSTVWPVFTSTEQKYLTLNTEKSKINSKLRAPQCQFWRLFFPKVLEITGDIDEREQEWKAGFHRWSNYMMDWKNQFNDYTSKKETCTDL

In the case of `CCN(C)CCc1ccc(OC2Cc3cc(OC)c(OC)cc3C2=O)cc1` (stereo not given), the IC50 is 51.6 nM on Acetylcholinesterase and 22000 nM at Butyrylcholinesterase. Moreover, in the test listed under Rattus norvegicus, the Ratio IC50 was determined as 427.
The matching figures for `CCN(CC)CCC(=O)c1cccc(OC2Cc3cc(OC)c(OC)cc3C2=O)c1` (stereo not given): 2370 nM, 1520 nM and 0.64.
With `COc1cc2c(cc1OC)C(=O)C(Oc1ccc(CCCCN3CCCC3)cc1)C2` (stereo not given), the IC50 against Acetylcholinesterase turned out to be 415 nM; at Butyrylcholinesterase, 3220 nM. For the same compound, the Ratio IC50 in the test filed under Rattus norvegicus worked out at 7.76.
Turning to `COc1cc2c(cc1OC)C(=O)C(Oc1ccc(C(=O)CCN3CCCC3)cc1)C2` (stereo not given), the figures for the IC50 at Acetylcholinesterase and on Butyrylcholinesterase were 4.16 nM and 6040 nM, respectively. In addition, the Ratio IC50 in the test filed under Rattus norvegicus was 1450.
On to `COc1cc2c(cc1OC)C(=O)C(Oc1ccc(CCN3CCCC3)cc1)C2` (stereo not given), for which the results for the IC50 at Acetylcholinesterase and against Butyrylcholinesterase were 37.3 nM and 30400 nM, respectively. In addition, in the test filed under Rattus norvegicus, the Ratio IC50 was found to be 816.
On the same counts, the results for `CCN(CC)CCc1ccc(OC2Cc3cc(OC)c(OC)cc3C2=O)cc1` (stereo not given) are 42.1 nM, 16600 nM and 394.
On the same counts, the results for `CCN(CC)CCc1cccc(OC2Cc3cc(OC)c(OC)cc3C2=O)c1` (stereo not given) are 2090 nM, 11100 nM and 5.31.
`CCN(CC)CCC(=O)c1ccc(OC2Cc3cc(OC)c(OC)cc3C2=O)cc1` (stereo not given): the figures for the IC50 on Acetylcholinesterase and on Butyrylcholinesterase were 0.78 nM and 1520 nM, respectively. The Ratio IC50 in the test filed under Rattus norvegicus stood at 1950. The outcome with PC-12 [1] and in the test on PC-12 [2] was Active.
As for `COc1cc2c(cc1OC)C(=O)C(Oc1ccc(CCN3CCCCC3)cc1)C2` (stereo not given), the IC50 on Acetylcholinesterase was found to be 50.2 nM; against Butyrylcholinesterase it was 5110 nM. Moreover, the Ratio IC50 in the test filed under Rattus norvegicus was 102.
Turning to `CCN(C)CCc1cccc(OC2Cc3cc(OC)c(OC)cc3C2=O)c1` (stereo not given), the IC50 at Acetylcholinesterase stood at 710 nM; against Butyrylcholinesterase, 8650 nM. In addition, the Ratio IC50 in the test listed under Rattus norvegicus was determined as 12.2.
The matching figures for `COc1cc2c(cc1OC)C(=O)C(Oc1cccc(CCN3CCCCC3)c1)C2` (stereo not given): 1550 nM, 7000 nM and 4.52.
On to `CCN(CC)CCCc1ccc(OC2Cc3cc(OC)c(OC)cc3C2=O)cc1` (stereo not given), for which the IC50 at Acetylcholinesterase is 277 nM; against Butyrylcholinesterase, 3990 nM. In the test listed under Rattus norvegicus, the Ratio IC50 came out at 14.4.
Regarding `CCN(CC)CCCCc1ccc(OC2Cc3cc(OC)c(OC)cc3C2=O)cc1` (stereo not given), the IC50 was 481 nM against Acetylcholinesterase and 3260 nM at Butyrylcholinesterase. Further, the Ratio IC50 in the test filed under Rattus norvegicus worked out at 6.77.
The matching figures for `CCN(C)CC(=O)c1ccc(OC2Cc3cc(OC)c(OC)cc3C2=O)cc1` (stereo not given): 31.6 nM, 588 nM and 18.6.
On the same counts, the results for `COc1cc2c(cc1OC)C(=O)C(Oc1ccc(C(=O)CN3CCCC3)cc1)C2` (stereo not given) are 240 nM, 1720 nM and 7.2.
On the same counts, the results for `CCN(CC)CCCC(=O)c1ccc(OC2Cc3cc(OC)c(OC)cc3C2=O)cc1` (stereo not given) are 40.6 nM, 37700 nM and 927.
With `COc1cc2c(cc1OC)C(=O)C(Oc1ccc(CCCN3CCCC3)cc1)C2` (stereo not given), the IC50 worked out at 209 nM at Acetylcholinesterase and 2340 nM at Butyrylcholinesterase. The Ratio IC50 in the test filed under Rattus norvegicus was determined as 11.2.
On the same counts, the results for `COc1cc2c(cc1OC)C(=O)C(Oc1cccc(C(=O)CCN3CCCC3)c1)C2` (stereo not given) are 832 nM, 11100 nM and 13.3.
On the same counts, the results for `CCN(C)CCCC(=O)c1ccc(OC2Cc3cc(OC)c(OC)cc3C2=O)cc1` (stereo not given) are 37.6 nM, 26900 nM and 715.
On the same counts, the results for `CCN(CC)CC(=O)c1ccc(OC2Cc3cc(OC)c(OC)cc3C2=O)cc1` (stereo not given) are 280 nM, 2430 nM and 8.7.
Regarding `CCN(C)CCC(=O)c1ccc(OC2Cc3cc(OC)c(OC)cc3C2=O)cc1` (stereo not given), the IC50 was determined as 1.85 nM against Acetylcholinesterase and 4510 nM on Butyrylcholinesterase. For the same compound, in the test filed under Rattus norvegicus, the Ratio IC50 stood at 2440.
Turning to `COc1cc2c(cc1OC)C(=O)C(CC1CCN(Cc3ccccc3)CC1)C2` (stereo not given), the outcome in the test on PC-12 [1] and in the test on PC-12 [2] was Active.
In the case of `COc1cc2c(cc1OC)C(=O)C(Oc1ccc(C(=O)CCCN3CCCC3)cc1)C2` (stereo not given), the figures for the IC50 against Acetylcholinesterase and against Butyrylcholinesterase were 62 nM and 2930 nM, respectively. The Ratio IC50 in the test filed under Rattus norvegicus is 47.2.
`COc1cc2c(cc1OC)C(=O)C(Oc1ccc(C(=O)CCCN3CCCCC3)cc1)C2` (stereo not given): the IC50 against Acetylcholinesterase is 529 nM; at Butyrylcholinesterase, 8970 nM. Moreover, the Ratio IC50 in the test listed under Rattus norvegicus is 17.
`COc1cc2c(cc1OC)C(=O)C(Oc1cccc(CCN3CCCC3)c1)C2` (stereo not given): the IC50 was 1770 nM on Acetylcholinesterase and 15400 nM on Butyrylcholinesterase. Further, in the test filed under Rattus norvegicus, the Ratio IC50 stood at 8.69.
The matching figures for `COc1cc2c(cc1OC)C(=O)C(Oc1ccc(CCCN3CCCCC3)cc1)C2` (stereo not given): 640 nM, 2790 nM and 4.36.
On the same counts, the results for `COc1cc2c(cc1OC)C(=O)C(Oc1ccc(C(=O)CN3CCCCC3)cc1)C2` (stereo not given) are 364 nM, 1660 nM and 4.57.
Regarding `COc1cc2c(cc1OC)C(=O)C(Oc1ccc(C(=O)CCN3CCCCC3)cc1)C2` (stereo not given), the IC50 at Acetylcholinesterase was 17.3 nM; on Butyrylcholinesterase it was 3240 nM. For the same compound, the Ratio IC50 in the test filed under Rattus norvegicus stood at 187.
